Published values of several laboratories.
Botulinum neurotoxin type A protease: Botulinum neurotoxin type A, protease (Clostridium botulinum, UniProt P0DPI0)
Slc6a3: Sodium-dependent dopamine transporter (Slc6a3, Rattus norvegicus, UniProt P23977)
Cnr1: Cannabinoid receptor 1 (Cnr1, Rattus norvegicus, UniProt P20272)
NA: Neuraminidase (NA, Influenza A virus, UniProt Q9IGQ6)

O=S(=O)(c1ccc(O)c2nc(Cl)ccc12)N1CCc2c(Cl)cccc21 — IC50 (Botulinum neurotoxin type A protease; enzyme activity; inhibitor): > 30000 nM
CCOC(=O)C1C(OC(c2ccc(F)cc2)c2ccc(F)cc2)CC2CCC1N2CCN (racemic) — Ki (Slc6a3; ligand displacement; radioligand; cell membranes): 17.2 nM
CCCCCCC(C)(C)c1cc(O)c2c(c1)OC(C)(C)[C@@H]1CC=C(C)C[C@@H]21 — Ki (Cnr1; ligand displacement; radioligand): 0.9 nM
CN(C)CCc1c[nH]c2ccccc12 — Ki (5-hydroxytryptamine receptor 1B (HTR1B, Homo sapiens, UniProt P28222); ligand displacement; radioligand): 130 nM
CN1[C@H]2CC[C@@H]1[C@@H](c1cc(-c3ccccc3)no1)[C@H](OC(c1ccc(F)cc1)c1ccc(F)cc1)C2 — Ki (Slc6a3; ligand displacement; radioligand; cell membranes): 14 nM
CC(Cc1cccc(Cl)c1)NC(C)(C)C (stereo not shown) — IC50 (Slc6a3; transporter uptake; inhibitor; radiometric): 938 nM
CC1=CC(=O)C2(O1)C(c1cc3oc(=O)c4cc(O)c(O)cc4c3c(=O)o1)=Cc1cc(O)c(O)cc12 (stereo not shown) — IC50 (NA; enzyme activity; inhibitor): 8100 nM
CC(C)(C)C(NC(=O)c1cn(CCCCCF)c2ccccc12)C(=O)O (stereo not shown) — IC50 (Cnr1; ligand displacement; radioligand; cell membranes): 3340 nM
CC(N)C(=O)c1cccc(Cl)c1 (stereo not shown) — IC50 (Slc6a3; transporter uptake; inhibitor; radiometric): 399 nM
O=C1C=CC(=O)N1Cc1ccc(Cl)cc1Cl — IC50 (Botulinum neurotoxin type A protease; enzyme activity; inhibitor): 80000 nM
COC(=O)C(NC(=O)c1cn(CCCCCF)c2ccccc12)C(C)(C)C (stereo not shown) — IC50 (Cnr1; ligand displacement; radioligand; cell membranes): 2 nM
O=C1C=C(/C=C/c2ccc(O)c(O)c2)OC12C(c1cc3oc(=O)c4cc(O)c(O)cc4c3c(=O)o1)=Cc1cc(O)c(O)cc12 (stereo not shown) — IC50 (NA; enzyme activity; inhibitor): 8000 nM
CC(C)NC(C)C(=O)c1cccc(Cl)c1 (stereo not shown) — IC50 (Slc6a3; transporter uptake; inhibitor; radiometric): 537 nM
